# Tests used:
# [1] = target: Mitogen-activated protein kinase 8 (Homo sapiens) (UniProt P45983); assay: Inhibition of JNK1 at 10 uM by HTRF assay relative to control
# Outline: (§1)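 HTRF kinase assay, one panel of kinases. Inhibitor stock 50 µM in 100% DMSO; tested at 10 µM. ATP and substrate at final levels near Km. Final buffer: 50 mM Hepes/NaOH pH 7.4, 40 µM Na3VO4, 0.005% Tween-20, 1 mM DTT, MnCl2 or MgCl2 at kinase-dependent levels. Started by adding ATP/substrate. Reaction run at room temperature, time varied by kinase. Detection mix in 50 mM Hepes pH 7.4, 0.1% BSA, 150 mM KF, incubated ≥1 h at room temperature. Activity expressed as % of uninhibited control; n=2.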
# [2] = target: Platelet-derived growth factor receptor beta (Homo sapiens) (UniProt P09619); assay: Inhibition of PDGFRbeta at 10 uM by HTRF assay relative to control; outline: as §1
# [3] = target: Proto-oncogene tyrosine-protein kinase Src (Homo sapiens) (UniProt P12931); assay: Inhibition of Src at 10 uM by HTRF assay relative to control; outline: as §1
# [4] = target: Tyrosine-protein kinase Lck (Homo sapiens) (UniProt P06239); assay: Inhibition of Lck at 10 uM by HTRF assay relative to control; outline: as §1
# [5] = target: Focal adhesion kinase 1 (Homo sapiens) (UniProt Q05397); assay: Inhibition of FAK at 10 uM by HTRF assay relative to control; outline: as §1
# [6] = target: Protein kinase C alpha type (Homo sapiens) (UniProt P17252); assay: Inhibition of PKCalpha at 10 uM by HTRF assay relative to control; outline: as §1
# [7] = target: 3-phosphoinositide-dependent protein kinase 1 (Homo sapiens) (UniProt O15530); assay: Inhibition of PDK1 at 10 uM by HTRF assay relative to control
# [8] = target: T1, Calcium/calmodulin-dependent protein kinase type IV (Homo sapiens) (UniProt Q16566); assay: Inhibition of CaMK4 at 10 uM by HTRF assay relative to control; outline: as §1
# T1 sequence (whole entry): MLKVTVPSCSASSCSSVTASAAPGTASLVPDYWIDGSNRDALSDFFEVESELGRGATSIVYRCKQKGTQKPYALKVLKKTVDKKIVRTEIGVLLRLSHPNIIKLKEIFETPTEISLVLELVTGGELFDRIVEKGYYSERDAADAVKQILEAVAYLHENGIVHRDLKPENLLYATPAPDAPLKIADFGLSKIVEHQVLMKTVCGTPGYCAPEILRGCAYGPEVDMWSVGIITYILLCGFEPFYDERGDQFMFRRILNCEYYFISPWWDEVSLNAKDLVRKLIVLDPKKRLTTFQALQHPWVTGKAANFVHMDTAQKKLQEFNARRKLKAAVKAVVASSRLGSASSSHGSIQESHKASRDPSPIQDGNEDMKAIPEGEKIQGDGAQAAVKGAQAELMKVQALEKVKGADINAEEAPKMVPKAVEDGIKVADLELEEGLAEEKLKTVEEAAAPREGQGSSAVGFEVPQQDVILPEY
# [9] = target: T2, Tyrosine-protein kinase ZAP-70 (Homo sapiens) (UniProt P43403); assay: Inhibition of ZAP70 at 10 uM by HTRF assay relative to control; outline: as §1
# T2 sequence (whole entry): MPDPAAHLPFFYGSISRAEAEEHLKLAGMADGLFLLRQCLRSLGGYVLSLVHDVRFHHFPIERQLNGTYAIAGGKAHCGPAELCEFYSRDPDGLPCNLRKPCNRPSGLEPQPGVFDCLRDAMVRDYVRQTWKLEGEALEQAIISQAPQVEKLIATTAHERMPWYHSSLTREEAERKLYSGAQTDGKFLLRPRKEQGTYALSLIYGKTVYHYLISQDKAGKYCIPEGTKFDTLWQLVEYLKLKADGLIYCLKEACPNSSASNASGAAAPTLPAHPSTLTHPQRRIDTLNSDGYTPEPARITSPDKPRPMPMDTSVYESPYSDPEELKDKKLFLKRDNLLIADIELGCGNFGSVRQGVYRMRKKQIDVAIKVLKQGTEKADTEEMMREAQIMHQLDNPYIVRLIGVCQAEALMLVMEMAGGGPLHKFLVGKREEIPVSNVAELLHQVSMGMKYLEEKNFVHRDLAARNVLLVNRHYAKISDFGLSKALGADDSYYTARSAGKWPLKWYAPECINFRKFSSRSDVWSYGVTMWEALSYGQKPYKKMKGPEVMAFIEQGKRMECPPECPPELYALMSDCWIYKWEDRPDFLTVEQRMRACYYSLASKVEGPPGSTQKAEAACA
# [10] = target: Receptor-type tyrosine-protein kinase FLT3 (Homo sapiens) (UniProt P36888); assay: Inhibition of FLT3 at 10 uM by HTRF assay relative to control; outline: as §1
# [11] = target: T3, Mitogen-activated protein kinase 12 (Homo sapiens) (UniProt P53778); assay: Inhibition of p38-gamma at 10 uM by HTRF assay relative to control; outline: as §1
# T3 sequence (whole entry): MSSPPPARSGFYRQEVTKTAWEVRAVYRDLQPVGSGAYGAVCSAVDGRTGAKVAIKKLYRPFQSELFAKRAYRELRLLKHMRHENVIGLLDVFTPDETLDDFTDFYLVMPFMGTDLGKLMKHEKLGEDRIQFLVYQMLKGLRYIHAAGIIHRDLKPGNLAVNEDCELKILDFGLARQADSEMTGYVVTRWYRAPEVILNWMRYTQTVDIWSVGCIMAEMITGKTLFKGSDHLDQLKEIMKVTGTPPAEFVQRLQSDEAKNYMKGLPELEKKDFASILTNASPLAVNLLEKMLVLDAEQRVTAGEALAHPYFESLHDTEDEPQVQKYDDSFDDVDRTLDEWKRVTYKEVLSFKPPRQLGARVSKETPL
# [12] = target: Rho-associated protein kinase 2 (Homo sapiens) (UniProt O75116); assay: Inhibition of ROCK2 at 10 uM by HTRF assay relative to control; outline: as §1
# [13] = target: Mitogen-activated protein kinase 9 (Homo sapiens) (UniProt P45984); assay: Inhibition of JNK2 at 10 uM by HTRF assay relative to control; outline: as §1
# [14] = Inhibition of IRK at 10 uM by HTRF assay relative to control; outline: as §1
# [15] = target: Epidermal growth factor receptor (Homo sapiens) (UniProt P00533); assay: Inhibition of EGFR at 10 uM by HTRF assay relative to control; outline: as §1
# [16] = target: Ribosomal protein S6 kinase alpha-3 (Homo sapiens) (UniProt P51812); assay: Inhibition of RSK2 at 10 uM by HTRF assay relative to control; outline: as §1
# Sequence of Receptor-type tyrosine-protein kinase FLT3 (Homo sapiens) (P36888 whole entry): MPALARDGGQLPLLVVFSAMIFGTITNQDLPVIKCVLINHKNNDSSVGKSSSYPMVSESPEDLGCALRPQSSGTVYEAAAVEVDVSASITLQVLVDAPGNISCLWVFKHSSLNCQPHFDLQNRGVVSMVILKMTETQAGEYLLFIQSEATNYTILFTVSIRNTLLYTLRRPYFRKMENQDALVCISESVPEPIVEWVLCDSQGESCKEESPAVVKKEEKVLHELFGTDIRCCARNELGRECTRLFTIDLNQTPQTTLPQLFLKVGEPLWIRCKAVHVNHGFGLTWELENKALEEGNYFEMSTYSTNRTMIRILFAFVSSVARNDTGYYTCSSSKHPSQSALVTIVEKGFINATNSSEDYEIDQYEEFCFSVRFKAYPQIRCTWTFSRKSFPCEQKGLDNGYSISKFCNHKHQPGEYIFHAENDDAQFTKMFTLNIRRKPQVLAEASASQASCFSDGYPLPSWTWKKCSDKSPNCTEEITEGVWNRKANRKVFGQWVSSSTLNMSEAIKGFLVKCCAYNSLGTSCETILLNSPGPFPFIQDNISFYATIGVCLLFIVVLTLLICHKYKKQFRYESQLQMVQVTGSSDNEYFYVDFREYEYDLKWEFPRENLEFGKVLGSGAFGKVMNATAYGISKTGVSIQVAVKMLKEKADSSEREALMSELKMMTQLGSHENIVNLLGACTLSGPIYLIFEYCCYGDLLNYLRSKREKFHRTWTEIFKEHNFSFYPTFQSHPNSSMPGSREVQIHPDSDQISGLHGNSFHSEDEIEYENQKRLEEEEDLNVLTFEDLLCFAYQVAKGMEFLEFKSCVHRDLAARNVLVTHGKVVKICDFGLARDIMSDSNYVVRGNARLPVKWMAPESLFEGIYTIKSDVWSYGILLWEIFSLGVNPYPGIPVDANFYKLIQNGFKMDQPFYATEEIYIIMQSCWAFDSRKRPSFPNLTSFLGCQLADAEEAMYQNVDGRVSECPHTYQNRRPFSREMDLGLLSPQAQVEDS
# Sequence of Focal adhesion kinase 1 (Homo sapiens) (Q05397 2-1052 limits assumed): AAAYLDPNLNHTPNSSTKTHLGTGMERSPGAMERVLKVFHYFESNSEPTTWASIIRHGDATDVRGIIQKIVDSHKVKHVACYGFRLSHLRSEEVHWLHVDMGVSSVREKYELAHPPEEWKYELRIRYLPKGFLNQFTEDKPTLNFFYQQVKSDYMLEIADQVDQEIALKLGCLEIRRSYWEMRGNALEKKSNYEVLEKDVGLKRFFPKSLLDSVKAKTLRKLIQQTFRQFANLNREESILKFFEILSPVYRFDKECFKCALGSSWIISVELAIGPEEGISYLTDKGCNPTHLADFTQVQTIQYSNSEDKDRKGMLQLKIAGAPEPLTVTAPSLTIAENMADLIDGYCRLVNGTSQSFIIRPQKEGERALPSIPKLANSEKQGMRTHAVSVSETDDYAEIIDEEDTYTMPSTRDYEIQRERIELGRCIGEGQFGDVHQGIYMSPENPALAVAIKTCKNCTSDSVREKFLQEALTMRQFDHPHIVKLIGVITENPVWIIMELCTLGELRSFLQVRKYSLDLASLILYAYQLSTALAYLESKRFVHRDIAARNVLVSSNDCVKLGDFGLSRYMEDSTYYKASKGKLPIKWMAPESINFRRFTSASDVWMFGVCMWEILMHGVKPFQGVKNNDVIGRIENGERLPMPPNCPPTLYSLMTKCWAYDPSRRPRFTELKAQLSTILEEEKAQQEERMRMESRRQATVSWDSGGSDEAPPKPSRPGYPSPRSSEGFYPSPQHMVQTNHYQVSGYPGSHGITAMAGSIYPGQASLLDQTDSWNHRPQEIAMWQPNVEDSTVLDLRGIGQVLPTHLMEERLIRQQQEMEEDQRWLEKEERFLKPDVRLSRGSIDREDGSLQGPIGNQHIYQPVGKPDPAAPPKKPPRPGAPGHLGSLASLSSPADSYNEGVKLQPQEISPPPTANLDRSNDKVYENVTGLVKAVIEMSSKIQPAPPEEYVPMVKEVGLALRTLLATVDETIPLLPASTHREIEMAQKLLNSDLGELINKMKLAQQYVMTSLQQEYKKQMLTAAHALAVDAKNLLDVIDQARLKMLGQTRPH
# Sequence of Tyrosine-protein kinase Lck (Homo sapiens) (P06239 2-509 limits assumed): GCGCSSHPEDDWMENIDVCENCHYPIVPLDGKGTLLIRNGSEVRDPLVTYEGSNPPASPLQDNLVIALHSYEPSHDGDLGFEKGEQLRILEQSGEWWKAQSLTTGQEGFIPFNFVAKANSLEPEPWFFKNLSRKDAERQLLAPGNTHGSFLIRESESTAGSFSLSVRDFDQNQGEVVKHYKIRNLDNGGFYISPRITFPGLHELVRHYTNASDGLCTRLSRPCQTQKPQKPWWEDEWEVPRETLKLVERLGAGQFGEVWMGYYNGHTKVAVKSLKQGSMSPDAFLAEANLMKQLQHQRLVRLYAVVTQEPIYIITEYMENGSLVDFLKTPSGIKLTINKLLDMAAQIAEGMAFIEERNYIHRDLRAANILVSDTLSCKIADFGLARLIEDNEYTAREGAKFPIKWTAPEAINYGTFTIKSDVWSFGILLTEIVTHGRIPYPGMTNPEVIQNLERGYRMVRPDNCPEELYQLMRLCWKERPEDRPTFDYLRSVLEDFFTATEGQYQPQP
# Sequence of Rho-associated protein kinase 2 (Homo sapiens) (O75116 whole entry, looked up): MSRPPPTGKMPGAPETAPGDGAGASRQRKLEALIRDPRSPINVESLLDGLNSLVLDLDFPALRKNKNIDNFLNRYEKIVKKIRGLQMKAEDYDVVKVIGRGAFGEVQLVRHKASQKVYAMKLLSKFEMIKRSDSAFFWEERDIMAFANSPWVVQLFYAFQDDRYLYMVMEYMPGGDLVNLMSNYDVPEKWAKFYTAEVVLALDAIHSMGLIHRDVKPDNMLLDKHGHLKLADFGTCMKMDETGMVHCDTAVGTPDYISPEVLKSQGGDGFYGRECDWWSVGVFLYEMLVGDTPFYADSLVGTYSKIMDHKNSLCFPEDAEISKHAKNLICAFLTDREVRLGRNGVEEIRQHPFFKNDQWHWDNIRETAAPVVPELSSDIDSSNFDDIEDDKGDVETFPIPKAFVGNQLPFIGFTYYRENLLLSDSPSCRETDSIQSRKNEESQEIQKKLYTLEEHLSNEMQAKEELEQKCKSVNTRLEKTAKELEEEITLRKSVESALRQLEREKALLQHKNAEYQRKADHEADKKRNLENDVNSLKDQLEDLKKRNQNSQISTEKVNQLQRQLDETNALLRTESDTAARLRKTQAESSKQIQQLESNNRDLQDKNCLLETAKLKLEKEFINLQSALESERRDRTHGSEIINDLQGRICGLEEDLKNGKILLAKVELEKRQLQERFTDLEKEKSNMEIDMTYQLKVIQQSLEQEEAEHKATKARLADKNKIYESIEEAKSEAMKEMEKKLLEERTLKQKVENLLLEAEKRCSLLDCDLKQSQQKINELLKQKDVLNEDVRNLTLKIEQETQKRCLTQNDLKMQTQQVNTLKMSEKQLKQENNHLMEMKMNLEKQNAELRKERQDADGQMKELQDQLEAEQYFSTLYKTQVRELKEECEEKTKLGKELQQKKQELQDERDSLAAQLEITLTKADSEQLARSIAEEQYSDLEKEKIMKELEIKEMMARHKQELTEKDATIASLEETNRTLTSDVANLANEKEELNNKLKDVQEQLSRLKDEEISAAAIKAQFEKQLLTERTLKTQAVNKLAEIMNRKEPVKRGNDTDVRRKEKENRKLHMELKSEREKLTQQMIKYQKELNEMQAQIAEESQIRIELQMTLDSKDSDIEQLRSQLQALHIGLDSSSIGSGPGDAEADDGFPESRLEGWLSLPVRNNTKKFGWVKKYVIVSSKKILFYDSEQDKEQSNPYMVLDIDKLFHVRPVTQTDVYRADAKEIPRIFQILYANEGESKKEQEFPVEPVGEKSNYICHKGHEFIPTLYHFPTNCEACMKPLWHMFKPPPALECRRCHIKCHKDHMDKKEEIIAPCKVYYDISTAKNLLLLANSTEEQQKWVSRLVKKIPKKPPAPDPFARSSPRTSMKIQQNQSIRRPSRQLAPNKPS
# Sequence of Mitogen-activated protein kinase 9 (Homo sapiens) (P45984 whole entry, looked up): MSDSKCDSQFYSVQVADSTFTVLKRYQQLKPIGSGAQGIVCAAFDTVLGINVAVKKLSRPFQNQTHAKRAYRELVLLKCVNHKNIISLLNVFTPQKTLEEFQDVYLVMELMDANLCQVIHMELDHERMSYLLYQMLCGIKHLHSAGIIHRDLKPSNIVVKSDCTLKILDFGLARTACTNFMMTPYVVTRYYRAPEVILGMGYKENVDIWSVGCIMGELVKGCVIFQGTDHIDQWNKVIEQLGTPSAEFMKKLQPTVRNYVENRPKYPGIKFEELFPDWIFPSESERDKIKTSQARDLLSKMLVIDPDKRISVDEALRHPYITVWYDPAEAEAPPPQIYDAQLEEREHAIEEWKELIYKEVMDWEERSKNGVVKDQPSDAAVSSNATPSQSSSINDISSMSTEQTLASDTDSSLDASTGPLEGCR
# Sequence of Mitogen-activated protein kinase 8 (Homo sapiens) (P45983 whole entry): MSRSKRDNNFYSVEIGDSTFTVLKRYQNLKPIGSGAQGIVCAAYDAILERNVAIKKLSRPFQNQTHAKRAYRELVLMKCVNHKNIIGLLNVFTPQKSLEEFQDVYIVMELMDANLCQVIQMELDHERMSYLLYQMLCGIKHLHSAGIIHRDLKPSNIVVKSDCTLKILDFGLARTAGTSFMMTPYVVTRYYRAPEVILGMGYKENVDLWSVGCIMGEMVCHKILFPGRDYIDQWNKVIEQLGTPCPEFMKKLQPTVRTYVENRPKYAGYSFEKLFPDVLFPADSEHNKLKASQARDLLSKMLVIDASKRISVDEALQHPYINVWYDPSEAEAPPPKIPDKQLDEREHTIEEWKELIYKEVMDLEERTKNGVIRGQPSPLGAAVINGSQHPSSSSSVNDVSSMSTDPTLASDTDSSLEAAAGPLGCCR
Compound,inhibition [1] [%],inhibition [2] [%],inhibition [3] [%],inhibition [4] [%],inhibition [5] [%],inhibition [6] [%],inhibition [7] [%],inhibition [8] [%],inhibition [9] [%],inhibition [10] [%],inhibition [11] [%],inhibition [12] [%],inhibition [13] [%],inhibition [14] [%],inhibition [15] [%],inhibition [16] [%]
Cc1cccc(N(C)c2cc(Nc3cccc(C(=O)NCc4ccc(N(C)C)cc4)c3)ncn2)c1,0,13,4,0,9,0,0,0,4,21,0,0,4,0,97,0
CN(C)CC(C)(C)CNC(=O)C1CCN(c2cc(N3CCOCC3)nc(N)n2)CC1,0,6,10,0,3,0,0,0,8,0,2,0,1,0,0,0
CC(=O)CCCCC(=O)N1CCN(c2nccc(Oc3cccc(C)c3)n2)CC1,8,4,5,0,4,0,2,0,0,0,0,0,11,0,0,0
Cc1cccc(N(C)c2cc(N3CCN(CC(=O)Nc4nc(-c5ccccc5)cs4)CC3)ncn2)c1,0,7,0,0,5,3,5,0,2,0,3,0,0,0,0,0
CC(=O)N1CCN(C(=O)c2cccc(Nc3cc(N(C)c4cccc(C)c4)ncn3)c2)CC1,0,42,17,27,17,6,0,0,9,29,3,0,7,0,99,14
COc1ccc(-c2noc(CN3CCN(c4cc(Nc5cccc(O)c5)ncn4)CC3)n2)cc1,0,6,3,0,3,0,4,0,0,0,0,0,2,0,17,0
CN(C)CC(C)(C)CNC(=O)c1cccc(Nc2nccc(Nc3ccc4ncsc4c3)n2)c1,97,99,99,100,97,0,0,16,18,99,9,29,88,87,16,17
CN(CCc1ccccn1)C(=O)c1cccc(Nc2nccc(Nc3ccc4ncsc4c3)n2)c1,70,91,69,37,78,5,0,0,13,98,1,7,53,34,23,35
O=C(NCc1cccnc1)c1cccc(-c2ccc(Nc3ccc4ncsc4c3)nn2)c1,55,85,11,42,67,0,4,0,11,98,5,93,51,73,27,62
Nc1nc(N2CCOCC2)cc(N2CCC(C(=O)NCc3cccs3)CC2)n1,0,8,3,0,3,0,0,0,3,0,0,1,3,0,0,0
COc1cccc(Nc2cc(Nc3cccc(C(=O)NCCCn4ccnc4)c3)nc(N)n2)c1,71,7,10,0,10,2,1,0,6,1,17,12,32,0,91,0
Cc1cccc(N(C)c2cc(N3CCN(C(=O)Cc4c[nH]c5ccccc45)CC3)ncn2)c1,9,1,0,0,5,0,3,0,2,0,3,0,5,0,0,0
COc1cccc(Nc2cc(N3CCC[C@H]3C(=O)NCCN3CCCCC3)nc(N)n2)c1,10,8,1,0,4,5,0,0,2,0,0,0,3,0,0,0
Cc1cccc(N(C)c2cc(Nc3cccc(C(=O)NCc4ccncc4)c3)ncn2)c1,19,33,26,9,20,0,0,0,6,13,3,0,21,0,100,3
COc1cccc(Nc2cc(Nc3cccc(C(=O)N(C)CCc4ccccn4)c3)nc(N)n2)c1,19,3,6,0,11,0,4,0,3,0,3,2,9,6,36,0

# — ChEMBL document CHEMBL1150387, “Development and experimental validation of a docking strategy for the generation of kinase-targeted libraries” (J Med Chem, 2008)
